Assay results from ChEMBL document CHEMBL3865784 (Eur J Med Chem, 2016).

Tests used:
[1] = Cytotoxicity against NQO1-deficient human HL60 cells assessed as reduction in cell viability after 72 hrs by MTT assay; assay type: functional, cell-based; conditions: HL-60, 72 h
Summary of the method: (§1)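 Cancer lines from NCI, grown in RPMI 1640 with 10% FBS, 2 mM L-glutamine, penicillin/streptomycin, 37 °C, 5% CO2; seeded 0.1 × 10^6 cells/well (HL-60) or 0.7 × 10^5 cells/well (solid tumours). Compounds in DMSO, final 0.1% v/v; DMSO vehicle as negative control.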

[2] = Cytotoxicity against human HCT116 cells expressing NQO1 assessed as reduction in cell viability after 72 hrs by MTT assay; assay type: functional, cell-based; conditions: HCT-116, 72 h; summary of the method: as §1
[3] = Cytotoxicity against human PC3 cells overexpressing NQO1 assessed as reduction in cell viability after 72 hrs by MTT assay; assay type: functional, cell-based; conditions: PC-3, 72 h
[4] = Cytotoxicity against human SF295 cells overexpressing NQO1 assessed as reduction in cell viability after 72 hrs by MTT assay; assay type: functional, cell-based; conditions: SF-295, 72 h
[5] = Cytotoxicity against human MDA-MB-435 cells overexpressing NQO1 assessed as reduction in cell viability after 72 hrs by MTT assay; assay type: functional, cell-based; conditions: MDA-MB-435, 72 h; summary of the method: as §1
[6] = Cytotoxicity against human OVCAR8 cells overexpressing NQO1 assessed as reduction in cell viability after 72 hrs by MTT assay; assay type: functional, cell-based; conditions: OVCAR-8, 72 h; summary of the method: as §1
[7] = Cytotoxicity against NQO1-deficient human PBMC assessed as reduction in cell viability after 72 hrs by MTT assay; assay type: toxicity, cell-based; conditions: for IC50: pbmc
[8] = Cytotoxicity against NQO1-deficient chinese hamster V79 cells assessed as reduction in cell viability after 72 hrs by MTT assay; assay type: toxicity, cell-based, Cricetulus griseus; conditions: v79
[9] = species: Mus musculus; assay: Cytotoxicity against NQO1-deficient mouse L929 cells assessed as reduction in cell viability after 72 hrs by MTT assay; assay type: toxicity, cell-based; conditions: l929
[10] = test system: HL-60; assay: Selectivity index, ratio of IC50 for NQO1-deficient human PBMC to IC50 for NQO1-deficient human HL60 cells
Summary of the method: (§2)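 Selectivity index is IC50 in the normal cells divided by IC50 in the cancer line. Normal cells: V79 and L929 in DMEM, PBMC in RPMI with phytohaemagglutinin. Cancer lines in RPMI with 10% FBS, seeded at 0.1 × 10^6 (HL-60) or 0.7 × 10^5 cells/well (solid tumors). Absorbance 550 nm; nonlinear regression.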

[11] = test system: HL-60; assay: Selectivity index, ratio of IC50 for NQO1-deficient chinese hamster V79 cells to IC50 for NQO1-deficient human HL60 cells; assay type: functional; summary of the method: as §2
[12] = test system: L929; assay: Selectivity index, ratio of IC50 for NQO1-deficient mouse L929 cells to IC50 for NQO1-deficient human HL60 cells; assay type: functional; summary of the method: as §2
[13] = test system: PC-3; assay: Selectivity index, ratio of IC50 for NQO1-deficient human PBMC to IC50 for human PC3 cells overexpressing NQO1; summary of the method: as §2
[14] = test system: V79; assay: Selectivity index, ratio of IC50 for NQO1-deficient chinese hamster V79 cells to IC50 for human PC3 cells overexpressing NQO1; summary of the method: as §2
[15] = test system: L929; assay: Selectivity index, ratio of IC50 for NQO1-deficient mouse L929 cells to IC50 for human PC3 cells overexpressing NQO1; summary of the method: as §2
[16] = test system: SF-295; assay: Selectivity index, ratio of IC50 for NQO1-deficient human PBMC to IC50 for human SF295 cells overexpressing NQO1; summary of the method: as §2
[17] = test system: L929; assay: Selectivity index, ratio of IC50 for NQO1-deficient mouse L929 cells to IC50 for human SF295 cells overexpressing NQO1; summary of the method: as §2
[18] = Selectivity index, ratio of IC50 for NQO1-deficient human PBMC to IC50 for human MDA-MB-435 cells overexpressing NQO1; summary of the method: as §2
[19] = test system: V79; assay: Selectivity index, ratio of IC50 for NQO1-deficient chinese hamster V79 cells to IC50 for human MDA-MB-435 cells overexpressing NQO1; summary of the method: as §2
[20] = test system: L929; assay: Selectivity index, ratio of IC50 for NQO1-deficient mouse L929 cells to IC50 for human MDA-MB-435 cells overexpressing NQO1; summary of the method: as §2
[21] = test system: SF-295; assay: Selectivity index, ratio of IC50 for NQO1-deficient chinese hamster V79 cells to IC50 for human SF295 cells overexpressing NQO1; summary of the method: as §2
[22] = test system: OVCAR-8; assay: Selectivity index, ratio of IC50 for NQO1-deficient human PBMC to IC50 for human OVCAR8 cells overexpressing NQO1
Summary of the method: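 Selectivity index is IC50 in the normal cells divided by IC50 in the cancer line. All IC50s come from 72 h MTT assays. Normal cells: V79 and L929 in DMEM, PBMC in RPMI with phytohaemagglutinin. Cancer lines in RPMI with 10% FBS, seeded at 0.1 × 10^6 (HL-60) or 0.7 × 10^5 cells/well (solid tumors). Absorbance 550 nm; nonlinear regression.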

[23] = test system: L929; assay: Selectivity index, ratio of IC50 for NQO1-deficient mouse L929 cells to IC50 for human OVCAR8 cells overexpressing NQO1; summary of the method: as §2

C#Cc1cccc(NC2C3=C(OC2(C)C)C(=O)c2ccccc2C3=O)c1 (stereo unspecified)
IC50 [1]: 2.59 µM | IC50 [2]: 4.6 µM | IC50 [3]: 5.15 µM | IC50 [4]: > 14.6 µM | IC50 [5]: 3.93 µM | IC50 [6]: 7.13 µM | IC50 [7]: 6.46 µM | IC50 [8]: 6.06 µM

O=C1C2=C(C(=O)c3ccccc31)[C@H](c1cccc3ccccc13)[C@@H](n1cc(C[Se]c3ccccc3)nn1)CO2
IC50 [1]: > 8.67 µM | IC50 [2]: > 8.67 µM | IC50 [3]: > 8.67 µM | IC50 [4]: > 8.67 µM | IC50 [5]: > 8.67 µM | IC50 [6]: > 8.67 µM | IC50 [7]: > 8.67 µM | IC50 [8]: > 8.67 µM | IC50 [9]: > 8.67 µM

C#Cc1cccc(NC2CC(C)(C)OC3=C2C(=O)c2ccccc2C3=O)c1 (stereo unspecified)
IC50 [1]: > 14 µM | IC50 [2]: > 14 µM | IC50 [3]: > 14 µM | IC50 [4]: > 14 µM | IC50 [5]: > 14 µM | IC50 [6]: > 14 µM | IC50 [7]: > 14 µM | IC50 [8]: > 14 µM | IC50 [9]: > 14 µM

O=C1C=C(n2cc(C[Se]c3ccccc3)nn2)C(=O)c2ccccc21
IC50 [1]: > 12.7 µM | IC50 [2]: > 12.7 µM | IC50 [3]: > 12.7 µM | IC50 [4]: > 12.7 µM | IC50 [5]: > 12.7 µM | IC50 [6]: > 12.7 µM | IC50 [7]: > 12.7 µM | IC50 [8]: > 12.7 µM | IC50 [9]: > 12.7 µM

CC1(C)OC2=C(C(=O)C(=O)c3ccccc32)C(N=[N+]=[N-])[C@@H]1Br (stereo partly specified)
IC50 [2]: 2.48 µM | IC50 [3]: 1.68 µM | IC50 [5]: 1.54 µM | IC50 [6]: 2.24 µM | IC50 at 72 h ([7]; human): 3.58 µM | IC50 [8]: 2.4 µM | IC50 [9]: 2.04 µM | Ratio IC50 [10]: 2.5 | Ratio IC50 [11]: 1.6 | Ratio IC50 [12]: 1.4 | Ratio IC50 [13]: 2.1 | Ratio IC50 [14]: 1.4 | Ratio IC50 [15]: 1.2 | Ratio IC50 [16]: 1.8 | Ratio IC50 [17]: 1 | Ratio IC50 [18]: 2.3 | Ratio IC50 [19]: 1.5 | Ratio IC50 [20]: 1.3

O=C1C(Cl)=C(NCc2cn(C[Se]c3ccccc3)nn2)C(=O)c2ccccc21
IC50 [2]: 3.25 µM | IC50 [3]: 2.25 µM | IC50 [4]: 2.93 µM | IC50 [5]: 2.01 µM | IC50 [6]: 2.58 µM | IC50 [7]: 6.34 µM | IC50 [8]: 2.51 µM | IC50 [9]: 3.43 µM

CC1(C)CC(Nc2cccc(-c3cn(C[Se]c4ccccc4)nn3)c2)C2=C(O1)C(=O)c1ccccc1C2=O (stereo unspecified)
IC50 [1]: 2 µM | IC50 [2]: 4.9 µM | IC50 [3]: 2.6 µM | IC50 [4]: 1.88 µM | IC50 [5]: 1.49 µM | IC50 [6]: 3.09 µM | IC50 [7]: 4.16 µM | IC50 [8]: 3.65 µM | IC50 [9]: 3.3 µM | Ratio IC50 [10]: 2 | Ratio IC50 [11]: 1.8 | Ratio IC50 [12]: 1.6 | Ratio IC50 [21]: 1.9 | Ratio IC50 [17]: 1.7 | Ratio IC50 [18]: 2.8 | Ratio IC50 [19]: 2.4 | Ratio IC50 [20]: 2.2

CC1(C)CC(N=[N+]=[N-])C2=C(O1)C(=O)c1ccccc1C2=O (stereo unspecified)
IC50 [1]: 1.66 µM | IC50 [2]: 2.96 µM | IC50 [3]: 2.15 µM | IC50 [5]: 2.72 µM | IC50 [6]: 1.48 µM | IC50 [7]: 6.11 µM | IC50 [8]: 3.67 µM | IC50 [9]: 4.13 µM | Ratio IC50 [10]: 3.6 | Ratio IC50 [11]: 2.2 | Ratio IC50 [12]: 2.4 | Ratio IC50 [16]: 2.9 | Ratio IC50 [21]: 1.7 | Ratio IC50 [17]: 2 | Ratio IC50 [22]: 4.1 | Ratio IC50 [23]: 2.7

O=C1C2=C(C(=O)c3ccccc31)[C@H](c1ccccc1)[C@@H](n1cc(C[Se]c3ccccc3)nn1)CO2
IC50 [1]: 8.26 µM | IC50 [2]: 7.22 µM | IC50 [3]: 7.79 µM | IC50 [4]: 5.58 µM | IC50 [5]: 6.82 µM | IC50 [8]: 6.74 µM | IC50 [9]: 7.16 µM

CC1(C)OC2=C(C(=O)c3ccccc3C2=O)C1n1cc(C[Se]c2ccccc2)nn1 (stereo unspecified)
IC50 [1]: 1.59 µM | IC50 [2]: 2.54 µM | IC50 [3]: 2.95 µM | IC50 [4]: 2.65 µM | IC50 [5]: 2.15 µM | IC50 [6]: 2.8 µM | IC50 [7]: 3.23 µM | IC50 [8]: 4.03 µM | IC50 [9]: 3.77 µM

CC1(C)OC2=C(C(=O)c3ccccc3C2=O)C1N=[N+]=[N-] (stereo unspecified)
IC50 [1]: 2.23 µM | IC50 [2]: 3.3 µM | IC50 [3]: 4.09 µM | IC50 [4]: 3.04 µM | IC50 [5]: 2.52 µM | IC50 [6]: 3.53 µM | IC50 [7]: 3.16 µM | IC50 [9]: 3.68 µM

CC1(C)OC2=C(C(=O)C(=O)c3ccccc32)C1N=[N+]=[N-] (stereo unspecified)
IC50 [2]: 0.89 µM | IC50 [3]: 1.74 µM | IC50 [6]: 1.34 µM | IC50 [8]: 3.27 µM | IC50 [9]: 2.67 µM

CC1(C)CCC2=C(O1)c1ccccc1C(=O)C2=O [LAPACHONE]
IC50 [2]: 0.87 µM | IC50 [4]: 0.95 µM | IC50 [5]: 0.25 µM | IC50 [7]: > 20.6 µM

CC1(C)CC(n2cc(C[Se]c3ccccc3)nn2)C2=C(O1)C(=O)c1ccccc1C2=O (stereo unspecified)
IC50 [1]: 5.46 µM | IC50 [2]: 2.24 µM | IC50 [3]: 3.89 µM | IC50 [4]: 4.2 µM | IC50 [6]: 2.55 µM | IC50 [7]: 4.45 µM

[N-]=[N+]=NC1=CC(=O)c2ccccc2C1=O
IC50 [2]: 4.27 µM | IC50 [3]: 2.16 µM | IC50 [4]: 3.41 µM | IC50 [5]: 2.36 µM | IC50 [6]: 3.51 µM | IC50 [7]: 8.64 µM | IC50 [8]: 5.77 µM | IC50 [9]: 5.17 µM
